In ChEMBL document CHEMBL4382221, “First-in-class DAPK1/CSF1R dual inhibitors: Discovery of 3,5-dimethoxy-N-(4-(4-methoxyphenoxy)-2-((6-morpholinopyridin-3-yl)amino)pyrimidin-5-yl)benzamide as a potential anti-tauopathies agent” (Eur J Med Chem, 2019):
Activity calls are given as the source filed them. No cut-off for these calls is given here.

What was measured:
[1] = target: T1, Macrophage colony-stimulating factor 1 receptor (Homo sapiens, UniProt P07333); assay: Inhibition of human CSF1R at 10 uM using poly[Glu:Tyr] (4:1) as substrate after 120 mins in presence of 10 uM [gamma-33P]-ATP by filtration method relative to control
How it was run: (§1)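 Radiometric HotSpot assay measuring substrate phosphorylation directly, with 10 μM ATP. Single-dose screen at 10 μM in duplicate, reported as mean % inhibition from two independent experiments.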

[2] = target: T1, Macrophage colony-stimulating factor 1 receptor; assay: Inhibition of human CSF1R using poly[Glu:Tyr] (4:1) as substrate after 120 mins in presence of 10 uM [gamma-33P]-ATP by filtration method
How it was run: (§2)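 Radiometric HotSpot assay with direct measurement of phosphorylated substrate at 10 μM ATP. IC50 was taken from a duplicate 10-dose series, 3-fold dilutions starting at 20 μM, reported as mean.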

[3] = target: T2, Death-associated protein kinase 1 (Homo sapiens, UniProt P53355); assay: Inhibition of human DAPK1 (1 to 363 residues) at 10 uM using KKLNRTLSFAEPG as substrate after 120 mins in presence of 10 uM [gamma-33P]-ATP by filtration method relative to control; how it was run: as §1
Target sequence in this assay (P53355 whole entry, looked up, the tested form may be a part): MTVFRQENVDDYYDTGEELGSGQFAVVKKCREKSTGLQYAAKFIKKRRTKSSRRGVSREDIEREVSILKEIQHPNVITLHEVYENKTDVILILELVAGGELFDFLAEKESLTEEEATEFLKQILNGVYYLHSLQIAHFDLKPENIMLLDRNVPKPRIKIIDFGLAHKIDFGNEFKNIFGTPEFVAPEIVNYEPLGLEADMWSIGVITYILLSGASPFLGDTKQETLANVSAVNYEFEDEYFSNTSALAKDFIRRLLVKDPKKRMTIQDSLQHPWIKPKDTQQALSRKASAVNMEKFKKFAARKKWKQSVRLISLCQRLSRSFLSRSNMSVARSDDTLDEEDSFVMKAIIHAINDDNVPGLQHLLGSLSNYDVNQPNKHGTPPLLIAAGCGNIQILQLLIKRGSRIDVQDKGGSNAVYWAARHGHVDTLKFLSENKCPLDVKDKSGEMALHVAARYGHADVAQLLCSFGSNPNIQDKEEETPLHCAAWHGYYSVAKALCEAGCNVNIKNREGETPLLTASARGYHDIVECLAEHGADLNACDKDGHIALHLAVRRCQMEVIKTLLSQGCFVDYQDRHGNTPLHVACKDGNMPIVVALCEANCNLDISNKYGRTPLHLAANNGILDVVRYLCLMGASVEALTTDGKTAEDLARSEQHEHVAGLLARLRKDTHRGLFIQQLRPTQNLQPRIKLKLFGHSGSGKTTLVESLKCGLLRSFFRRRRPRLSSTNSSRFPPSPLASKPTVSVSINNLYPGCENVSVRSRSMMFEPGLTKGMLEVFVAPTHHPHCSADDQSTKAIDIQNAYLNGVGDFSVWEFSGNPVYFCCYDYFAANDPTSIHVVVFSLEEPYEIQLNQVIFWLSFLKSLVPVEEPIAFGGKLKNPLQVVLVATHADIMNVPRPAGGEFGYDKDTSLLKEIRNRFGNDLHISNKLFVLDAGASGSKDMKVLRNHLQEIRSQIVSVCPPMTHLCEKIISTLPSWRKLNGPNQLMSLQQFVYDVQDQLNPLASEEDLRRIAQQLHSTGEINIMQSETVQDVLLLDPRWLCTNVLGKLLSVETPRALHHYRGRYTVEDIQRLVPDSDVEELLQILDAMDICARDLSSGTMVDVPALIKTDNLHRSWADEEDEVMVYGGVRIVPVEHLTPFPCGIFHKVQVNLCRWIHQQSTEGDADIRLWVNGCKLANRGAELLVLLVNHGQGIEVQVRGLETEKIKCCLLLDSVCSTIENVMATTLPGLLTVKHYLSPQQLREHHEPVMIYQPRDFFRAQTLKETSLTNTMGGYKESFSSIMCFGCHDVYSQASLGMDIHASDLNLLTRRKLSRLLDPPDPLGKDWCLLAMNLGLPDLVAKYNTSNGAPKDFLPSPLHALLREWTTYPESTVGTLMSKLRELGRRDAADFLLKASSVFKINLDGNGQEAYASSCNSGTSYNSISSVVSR

[4] = target: T2, Death-associated protein kinase 1; assay: Inhibition of human DAPK1 (1 to 363 residues) using KKLNRTLSFAEPG as substrate after 120 mins in presence of 10 uM [gamma-33P]-ATP by filtration method; how it was run: as §2
Target sequence in this assay (P53355 whole entry, the tested form may be a part): as the sequence (P53355 whole entry, looked up, the tested form may be a part) above

[5] = target: T2, Death-associated protein kinase 1; assay: Inhibition of human DAPK1 (1 to 363 residues) at 20 uM using KKLNRTLSFAEPG as substrate after 120 mins in presence of 10 uM [gamma-33P]-ATP by filtration method relative to control
How it was run: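 Radiometric HotSpot kinase assay with 10 μM ATP. Compound tested at a single 20 μM concentration, reported as mean % inhibition from two independent experiments.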
Target sequence in this assay (P53355 whole entry, looked up, the tested form may be a part): as above

[6] = target: T2, Death-associated protein kinase 1; assay: Inhibition of DAPK1 in HEK293 tau-BiFC cells assessed as reduction in forskolin-induced tau aggregation at 1 to 50 uM after 48 hrs by Hoechst staining based HCS analysis; format: cell-based
How it was run: (§3)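 HEK293 cells expressing tau-BiFC were exposed to compounds at 50, 10 and 1 μM with forskolin (30 μM) as the tau aggregation activator for 48 h. BiFC fluorescence intensity was quantified as the read-out. Data are mean ± SD.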
Target sequence in this assay (P53355 whole entry, looked up, the tested form may be a part): as above

[7] = Effective permeability of the compound at 50 uM after 4 hrs by PAMPA; format: ADME; details: read-out: Peff
How it was run: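 Parallel artificial membrane permeability assay across a BBB-PAMPA lipid membrane, reporting effective permeability (Pe) in 10^-6 cm/sec. […] Pe above 0.4 was taken as highly permeable, and above 10 as highly CNS bioavailable.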

[8] = target: T2, Death-associated protein kinase 1; assay: Inhibition of DAPK1 in HEK293 tau-BiFC cells assessed as reduction in forskolin-induced tau aggregation at 50 uM after 48 hrs by Hoechst staining based HCS analysis; format: cell-based; how it was run: as §3
Target sequence in this assay (P53355 whole entry, looked up, the tested form may be a part): as above

[9] = target: T2, Death-associated protein kinase 1; assay: Inhibition of DAPK1 in HEK293 tau-BiFC cells assessed as reduction in forskolin-induced tau aggregation at 10 uM after 48 hrs by Hoechst staining based HCS analysis; format: cell-based; how it was run: as §3
Target sequence in this assay (P53355 whole entry, looked up, the tested form may be a part): as above

[10] = system: BV-2; assay: Anti-neuroinflammatory activity in mouse BV2 cells assessed as inhibition of LPS-stimulated NO production at 10 uM preincubated for 1 hr followed by LPS stimulation for 23 hrs by Griess reagent based assay relative to control; format: functional
How it was run: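 Mouse BV-2 microglia were stimulated with LPS, with or without compound at 10 μM, and NO production was measured. Values are means ± SD of five independent experiments.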

T1 sequence (P07333 whole entry): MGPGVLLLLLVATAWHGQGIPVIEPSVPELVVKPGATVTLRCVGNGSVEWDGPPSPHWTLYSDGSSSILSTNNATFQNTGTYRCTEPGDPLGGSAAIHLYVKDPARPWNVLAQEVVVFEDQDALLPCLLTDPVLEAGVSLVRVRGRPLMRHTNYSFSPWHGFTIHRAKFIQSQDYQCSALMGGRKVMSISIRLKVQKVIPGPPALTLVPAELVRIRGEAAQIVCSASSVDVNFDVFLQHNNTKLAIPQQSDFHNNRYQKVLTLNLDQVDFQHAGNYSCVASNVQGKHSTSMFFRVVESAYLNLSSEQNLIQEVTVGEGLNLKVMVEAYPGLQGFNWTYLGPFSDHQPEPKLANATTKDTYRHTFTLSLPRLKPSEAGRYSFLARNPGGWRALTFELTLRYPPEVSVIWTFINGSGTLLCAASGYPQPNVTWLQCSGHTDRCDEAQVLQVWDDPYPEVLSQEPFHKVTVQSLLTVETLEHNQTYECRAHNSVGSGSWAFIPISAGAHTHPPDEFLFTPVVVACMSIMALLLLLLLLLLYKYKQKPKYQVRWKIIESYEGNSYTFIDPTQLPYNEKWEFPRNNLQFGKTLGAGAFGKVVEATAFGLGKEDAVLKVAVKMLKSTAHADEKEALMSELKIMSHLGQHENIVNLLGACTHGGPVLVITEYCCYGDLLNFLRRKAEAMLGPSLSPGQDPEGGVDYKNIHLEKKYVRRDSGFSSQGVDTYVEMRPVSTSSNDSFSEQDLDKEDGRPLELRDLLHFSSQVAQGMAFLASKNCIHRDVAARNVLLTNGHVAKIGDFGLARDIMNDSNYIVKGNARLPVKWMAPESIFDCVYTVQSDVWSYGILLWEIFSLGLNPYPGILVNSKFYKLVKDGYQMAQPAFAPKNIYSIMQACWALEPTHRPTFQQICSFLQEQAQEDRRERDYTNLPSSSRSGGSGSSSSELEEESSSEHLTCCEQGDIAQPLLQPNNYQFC

SMILES | inhibition [1] [%] | IC50 [2] [µM] | inhibition [3] [%] | IC50 [4] [µM] | inhibition [5] [%] | inhibition [6] | Papp at 4 h, 50 µM [7] [×10⁻⁶ cm/s] | inhibition [8] | inhibition [9] | inhibition [10]
COc1cccc(Oc2nc(Nc3ccc(N4CCOCC4)cc3)ncc2NC(N)=O)c1 | 77.6 | 1.29 | 15.8 |  |  |  |  |  |  | 
COc1ccc(Oc2nc(Nc3ccc(N4CCOCC4)cc3)ncc2NC(=O)c2cccc(C(F)(F)F)c2)cc1 | 74.7 | 4.89 |  | 2.61 | 69.7 | inactive |  |  |  | 
NC(=O)Nc1cnc(Nc2ccc(N3CCOCC3)cc2)nc1Oc1ccc(C(F)(F)F)cc1 | 59.6 |  |  | 14.3 | 44.9 | inactive |  |  |  | 
CC(=O)[C@H]1CC[C@H]2[C@@H]3CCC4=CC(=O)CC[C@]4(C)[C@H]3CC[C@]12C [PROGESTERONE] |  |  |  |  |  |  | 33.3 |  |  | 
COc1ccc(Oc2nc(Nc3ccc(N4CCOCC4)cc3)ncc2NC(=O)c2cc(OC)cc(OC)c2)cc1 | 95.3 | 0.12 |  | 2.77 | 66 |  |  | Active | inactive | inactive
COc1ccc(Oc2nc(Nc3ccc(N4CCOCC4)nc3)ncc2NC(N)=O)cc1 | 35.4 |  | 19.7 |  |  |  |  |  |  | 
